# Results pooled from the literature.
# Protocols differ between the studies behind these lines.
# Read-out: cell growth or viability
SMILES,cell line,method,time,IC50
O=c1c(O)c(-c2cc(O)c(O)c(O)c2)oc2cc(O)cc(O)c12,RT-4,ATP luminescence,72 h,72700 nM
NCCOc1cc(NC(=O)c2cccc(C(=O)Nc3cc(OCCN)c4ccccc4n3)n2)nc2ccccc12,WI-38,ATP luminescence,72 h,1100 nM
CC(C)C[C@H](NC(=O)[C@H](Cc1ccccc1)NC(=O)c1cnccn1)B(O)O,DV-90,ATP luminescence,,13 nM
CCN1CCN(c2ccc(Nc3cc(N(C)C(=O)Nc4c(Cl)c(OC)cc(OC)c4Cl)ncn3)cc2)CC1,RT-4,ATP luminescence,96 h,9.36 nM
COc1cc(C(=O)Nc2cc(OCCN3CCCC3)c3ccccc3n2)nc(C(=O)Nc2cc(OCCN3CCCC3)c3ccccc3n2)c1,WI-38,ATP luminescence,72 h,3900 nM
CN1CCN(c2ccc3nc(-c4c(N)c5c(F)cccc5[nH]c4=O)[nH]c3c2)CC1,RT-4,MTT,5 days,100 nM
Cc1cc(C)cc(COc2cc3c(cc2OCc2cc(C)cc(C)c2)[C@H]2C[C@](O)(Cc4cn(Cc5ccc(-c6ccccc6)cc5)nn4)C[C@H](C)N2CC3)c1,ASPC1,MTT,,703 nM
Cc1cccc(-n2ncc(Br)c(Br)c2=O)c1,NHBE,resazurin,96 h,1610 nM
COC(C)(C)CCC[C@](C)(O)[C@H]1CC[C@]2(C)[C@@H]1[C@H](O)C[C@@H]1[C@@]3(C)CC[C@H](O)C(C)(C)[C@@H]3CC[C@]12C,NCI-H358,MTT,72 h,19100 nM
COc1cc(Nc2nc(CN)cc3c(-c4ccccc4)n[nH]c23)cc(OC)c1OC,WI-38,MTS,48 h,> 10000 nM
COc1cc(-c2oc3cc(O)cc(O)c3c(=O)c2O)ccc1O,RT-4,ATP luminescence,72 h,34300 nM
COc1cc(C(=O)c2cc(CCc3ccc(C)cc3)sc2N)cc(OC)c1OC,Molt4/C8,,,> 10000 nM
NCCCOc1cc(NC(=O)c2cc(OCCN)cc(C(=O)Nc3cc(OCCCN)c4ccccc4n3)n2)nc2ccccc12,WI-38,ATP luminescence,72 h,10600 nM
O=C(Nc1ccc(Cl)cc1)c1ccc([N+](=O)[O-])o1,NHBE,resazurin,96 h,21400 nM
COc1cccc2c1C(=O)c1c(O)c3c(c(O)c1C2=O)C[C@@](O)(C(=O)CO)C[C@@H]3O[C@H]1C[C@H](N)[C@H](O)[C@H](C)O1,HME1,WST-1,72 h,50 nM
CNc1ncc2cc(-c3ccc(-c4cccc(C)n4)cc3Cl)c(=O)n(C[C@H]3OC[C@H](N)CO3)c2n1,HPAF-II,MTT,24 h,30200 nM
CCN(CC)CCCCNc1ncc2cc(-c3cc(OC)cc(OC)c3)c(NC(=O)NC(C)(C)C)nc2n1,RT-4,MTT,5 days,5 nM
CC(C)c1ccc(C2C(C#N)=C3N=C(N)c4ccccc4N3C3=C2C(=O)CCC3)cc1 (stereo not drawn),HMC3,imaging,,49100 nM
Nc1ccn([C@@H]2O[C@H](CO)[C@@H](O)C2(F)F)c(=O)n1,ASPC1,MTT,,65 nM
Cc1cc(C)cc(COc2cc3c(cc2OCc2cc(C)cc(C)c2)[C@H]2C[C@](O)(Cc4cn(CCCCCCNC(=O)[C@@H](CC(C)C)NC(=O)[C@@H](O)[C@H](N)Cc5ccccc5)nn4)C[C@H](C)N2CC3)c1,ASPC1,MTT,,1480 nM
C[C@H]1CNC(=O)c2cnn3ccc(nc23)N[C@H](C)c2cc(F)ccc2O1,HCC827,MTT,72 h,430 nM
C=C(C)C(=O)Nc1ccc(-c2c(-c3ccc(Oc4nccc(C)n4)c(F)c3)c3c(N)ncnc3n2C)cc1,AN3-CA,ATP luminescence,96 h,13.7 nM
C/C=C/C(=O)Nc1ccc(Cn2cc(C[C@@]3(O)C[C@@H]4c5cc(OCc6cc(C)cc(C)c6)c(OCc6cc(C)cc(C)c6)cc5CCN4[C@@H](C)C3)nn2)cc1,ASPC1,MTT,,553 nM
Cc1nc(Nc2ncc(C(=O)Nc3c(C)cccc3Cl)s2)cc(N2CCN(CCO)CC2)n1,ASPC1,MTT,,380 nM
Cc1cc(C)cc(COc2cc3c(cc2OCc2cc(C)cc(C)c2)[C@H]2C[C@](O)(Cc4cn(Cc5ccc(S(C)(=O)=O)cc5)nn4)C[C@H](C)N2CC3)c1,ASPC1,MTT,,537 nM
NCCOc1cc(C(=O)Nc2cc(OCCN)c3ccccc3n2)nc(C(=O)Nc2cc(OCCN)c3ccccc3n2)c1,WI-38,ATP luminescence,72 h,11100 nM
C=CC(=O)Nc1cc(Nc2nccc(-c3cn(C4CC4)c4ccccc34)n2)c(OC)cc1N(C)CCN(C)C,HCC827,ATP luminescence,72 h,3.3 nM
COc1cc(C(=O)c2c(N)sc(CCc3ccccc3)c2C)cc(OC)c1OC,Molt4/C8,,,> 10000 nM
Cc1cc(C)cc(COc2cc3c(cc2OCc2cc(C)cc(C)c2)C2CC(O)(Cc4cn(CCCCCCOc5cccc6c5C(=O)N(C5CCC(=O)NC5=O)C6=O)nn4)CC(C)N2CC3)c1 (stereo not drawn),ASPC1,MTT,,880 nM
CNc1nc2ccccc2n2c(-c3cccc(OC)c3)cnc12,LS174T,neutral red,96 h,868 nM
C#CCOc1cc(C(=O)Nc2cc(OCCCN)c3ccccc3n2)nc(C(=O)Nc2cc(OCCCN)c3ccccc3n2)c1,WI-38,ATP luminescence,72 h,3500 nM
COc1cc(Nc2nccc(-c3cnn4nc(OC)ccc34)n2)cc(C(F)(F)F)c1,KARPAS-299,ATP luminescence,,200 nM
CC(C)c1n[nH]c2c(Nc3ccccc3)nc(CNCc3ccccc3)cc12,WI-38,MTS,48 h,7000 nM
O=C(Nc1cc(OCCN2CCCC2)c2ccccc2n1)c1cc(OCCN2CCCC2)cc(C(=O)Nc2cc(OCCN3CCCC3)c3ccccc3n2)n1,WI-38,ATP luminescence,72 h,2100 nM
Cc1cc(C)cc(COc2cc3c(cc2OCc2cc(C)cc(C)c2)[C@H]2C[C@](O)(Cc4cn(Cc5ccc6ccccc6c5)nn4)C[C@H](C)N2CC3)c1,ASPC1,MTT,,601 nM
CCn1c(=O)c(-c2ccc(-c3cncs3)cc2Cl)cc2cnc(Nc3ccc(N4CCN(C)CC4)cc3)nc21,HPAF-II,MTT,24 h,7900 nM
[Cl-].[Cl-].[Ti+4].c1cc[cH-]c1.c1cc[cH-]c1,CAKI-1,XTT,72 h,> 200000 nM
NCCOc1cc(C(=O)Nc2cc(OCCN3CCCC3)c3ccccc3n2)nc(C(=O)Nc2cc(OCCN3CCCC3)c3ccccc3n2)c1,WI-38,ATP luminescence,72 h,500 nM
Cc1cc(C)cc(COc2cc3c(cc2OCc2cc(C)cc(C)c2)[C@H]2C[C@](O)(Cc4cn(Cc5ccc(O)cc5)nn4)C[C@H](C)N2CC3)c1,ASPC1,MTT,,450 nM
CCN1C(=O)N(c2c(F)c(OC)cc(OC)c2F)Cc2cnc3[nH]c(CN4CCOCC4)cc3c21,RT-4,ATP luminescence,96 h,5.03 nM
NCCOc1cc(NC(=O)c2cc(OCc3ccc(F)cc3)cc(C(=O)Nc3cc(OCCN)c4ccccc4n3)n2)nc2ccccc12,WI-38,ATP luminescence,72 h,4900 nM
Cc1cc(C)cc(COc2cc3c(cc2OCc2cc(C)cc(C)c2)C2CC(O)(Cc4cn(CCCCCCCCCCC(=O)Nc5cccc6c5C(=O)N(C5CCC(=O)NC5=O)C6=O)nn4)CC(C)N2CC3)c1 (stereo not drawn),ASPC1,MTT,,4800 nM
